Assay outcomes deposited in PubChem BioAssay by Broad Institute.
DENV2 CPE = inhibitors of DENV2 cytopathic effect; DENV2-infected cells, cytopathic effect rescue, plate reader; CPE inhibition, % at 9.99 µM; hit rate 1.7% among 350,000; AID 651640; in the data active = CPE inhibition above about 20%, passing the limit was not always enough; tested in BHK-21 cells
S100A4 MyoIIA = S100A4-myosin IIA interaction inhibition; S100A4/TAMRA-MyoIIA peptide fluorescence polarization; inhibition, % at 10.7 µM; hit rate 0.14% among 360,000; AID 652163;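 active = mean inhibition of at least 70% across replicates, with every replicate also reaching that level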
Target sequence (P26447 whole entry, looked up): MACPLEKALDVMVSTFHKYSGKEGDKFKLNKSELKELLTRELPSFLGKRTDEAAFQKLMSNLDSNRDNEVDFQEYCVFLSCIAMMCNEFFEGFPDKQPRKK
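Test system – S100A4 monomer (human) · Compound – single-point compound testing · Schedule – 5 min incubation before reading · Probe or stimulus – TAMRA-labelled myosin IIA heavy-chain peptide probe, 5 nM · Benchmarks – neutral control DMSO, positive control TFP · Medium – Calcium-containing HEPES buffer, pH 7.2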
C2C12 statin = protects C2C12 myotubes from simvastatin toxicity; ATP luminescence, 48 h; scaled: DMSO 0, geranylgeraniol control 100; rescue of ATP level, % at 7.49 µM; hit rate 0.78% among 330,000; AID 602340;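 active = mean ATP rescue above about 67%, or every replicate alone reaching that limit, limit read from the data, passing the limit was not always enough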;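 also: myotubes were challenged with 10 µM simvastatin during compound exposure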
SIRT5 inh = blocks human SIRT5 desuccinylation of peptide; Q9NXA8; inhibition, % at 15 µM; hit rate 1.1% among 330,000; Purified SirT5, succinyl-peptide AMC, trypsin-coupled fluorescence; AID 652115; in the data active = inhibition above about 15%
Target sequence (Q9NXA8 whole entry, looked up): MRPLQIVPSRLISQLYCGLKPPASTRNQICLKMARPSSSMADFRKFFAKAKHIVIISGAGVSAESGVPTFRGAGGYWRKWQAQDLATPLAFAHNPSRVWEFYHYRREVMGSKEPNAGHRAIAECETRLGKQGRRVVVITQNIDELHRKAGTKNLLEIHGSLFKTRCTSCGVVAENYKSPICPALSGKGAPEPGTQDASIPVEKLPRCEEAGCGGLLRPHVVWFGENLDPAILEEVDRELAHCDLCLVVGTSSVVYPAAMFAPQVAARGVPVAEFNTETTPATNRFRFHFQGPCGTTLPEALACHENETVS
PGC1a acetyl inh = modulators of PGC1a acetylation; U2OS PGC1a acetylation, AlphaScreen anti-acetyl-lysine; with virally co-expressed GCN5 acetyltransferase; inhibition, % at 15.6 µM; hit rate 0.17% among 350,000; AID 651687;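 active = every replicate shows inhibition of at least 40%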
Numbers stand for hits; ! = not confirmed by another sample. The list is not random: actives were taken first. Their share in the collection is about 2.9%.

Results for COc1ccccc1-c1ccc(C2[C@@H]3CN(S(=O)(=O)c4ccccc4C)C[C@H]2N3)cc1 (some centres undefined) ?
DENV2 CPE: inactive; S100A4 MyoIIA: inactive; SIRT5 inh: inactive; PGC1a acetyl inh: inactive

What do the screens show for `CCNC(=O)[C@H]1[C@H](CO)[C@H]2Cn3c(ccc(-c4cccnc4)c3=O)[C@H]2N1Cc1ccc2c(c1)OCO2`?
DENV2 CPE: inactive; S100A4 MyoIIA: inactive; C2C12 statin: inactive; SIRT5 inh: inactive

What do the screens show for `C[C@@H]1CCCCO[C@@H](CN(C)Cc2ccc(C(F)(F)F)cc2)[C@H](C)CN([C@H](C)CO)C(=O)c2cc(NC(=O)Cc3ccccc3)ccc2O1`?
DENV2 CPE: 40; S100A4 MyoIIA: inactive; C2C12 statin: inactive; SIRT5 inh: inactive; PGC1a acetyl inh: inactive

How did Cc1cnc(-c2nnc(N(C)C(=O)c3cccnc3)s2)cn1 do in these assays?
C2C12 statin: 108; PGC1a acetyl inh: inactive

How did CCC(=O)N(C)C[C@H]1[C@@H](c2ccc(-c3ccccc3F)cc2)[C@@H](CO)N1C(C)=O do in these assays?
DENV2 CPE: inactive; S100A4 MyoIIA: inactive; C2C12 statin: inactive; SIRT5 inh: inactive; PGC1a acetyl inh: inactive

What do the screens show for `CN(Cc1cccc([N+](=O)[O-])c1)Cc1cccc2ccccc12`?
DENV2 CPE: inactive; S100A4 MyoIIA: inactive; C2C12 statin: inactive; SIRT5 inh: inactive; PGC1a acetyl inh: inactive

How did C[C@H](NC(=O)C[C@@H]1C=C[C@@H](NC(=O)C2CC2)[C@H](CO)O1)c1ccccc1 do in these assays?
DENV2 CPE: inactive; S100A4 MyoIIA: inactive; C2C12 statin: inactive; SIRT5 inh: inactive; PGC1a acetyl inh: inactive

Results for C[C@@H]1CCCCO[C@H](CN(C)C(=O)c2ccncc2)[C@@H](C)CN([C@@H](C)CO)C(=O)c2cc(NS(C)(=O)=O)ccc2O1 ?
DENV2 CPE: inactive; S100A4 MyoIIA: inactive; SIRT5 inh: inactive; PGC1a acetyl inh: inactive

How did Cc1ccccc1Nc1ccc2nonc2c1[N+](=O)[O-] do in these assays?
DENV2 CPE: inactive; S100A4 MyoIIA: inactive; C2C12 statin: inactive; SIRT5 inh: 29; PGC1a acetyl inh: inactive

Results for CCCC(C)C1c2c(c(C)c(C)oc2=O)Oc2c(C)c(C)oc(=O)c21 (centres undefined) ?
S100A4 MyoIIA: inactive; C2C12 statin: inactive; SIRT5 inh: inactive; PGC1a acetyl inh: inactive

How did Cc1cccc(C(=O)Nc2cc(OCc3cccc(F)c3)c(Cl)cc2Cl)c1 do in these assays?
S100A4 MyoIIA: inactive; C2C12 statin: 113; SIRT5 inh: inactive; PGC1a acetyl inh: inactive

How did C[C@@H]1CN([C@H](C)CO)C(=O)c2cc(NC(=O)Nc3ccc(F)cc3)ccc2O[C@H]1CN(C)Cc1ccccc1 do in these assays?
DENV2 CPE: inactive; S100A4 MyoIIA: inactive; C2C12 statin: inactive; SIRT5 inh: inactive; PGC1a acetyl inh: inactive

How did CO[C@H]1CN(C)C(=O)c2ccc(NC(=O)NC(C)C)cc2OC[C@H](C)N(C(=O)CN(C)C)C[C@H]1C do in these assays?
DENV2 CPE: inactive; S100A4 MyoIIA: inactive; C2C12 statin: inactive; SIRT5 inh: inactive; PGC1a acetyl inh: inactive

Results for C[C@@H]1CN([C@@H](C)CO)C(=O)c2cc(NS(=O)(=O)c3ccc(F)cc3)ccc2O[C@@H]1CN(C)C(=O)Nc1ccccc1 ?
DENV2 CPE: 36; S100A4 MyoIIA: inactive; C2C12 statin: inactive; SIRT5 inh: inactive; PGC1a acetyl inh: inactive

What do the screens show for `CCCNC(=O)N(C)C[C@H]1Oc2cc(C#C[C@H](C)O)ccc2S(=O)(=O)N([C@@H](C)CO)C[C@@H]1C`?
DENV2 CPE: inactive; S100A4 MyoIIA: inactive; C2C12 statin: inactive; SIRT5 inh: 18.1; PGC1a acetyl inh: inactive

Results for O=C(CN1CCOCC1)NCC[C@@H]1CC[C@@H](NC(=O)Cc2ccccn2)[C@H](CO)O1 ?
DENV2 CPE: inactive; S100A4 MyoIIA: inactive; C2C12 statin: inactive; SIRT5 inh: inactive; PGC1a acetyl inh: inactive

Results for Cc1ccc(C(=O)n2nc(-c3ccco3)nc2N)cc1 ?
C2C12 statin: 81; PGC1a acetyl inh: inactive

How did O=C(NC(=S)Nc1ccccc1N1CCOCC1)c1cccs1 do in these assays?
DENV2 CPE: inactive; S100A4 MyoIIA: inactive; SIRT5 inh: inactive

Results for CC1CCN(C(=O)c2ccc(CNc3c(N4CCCC4)c(=O)c3=O)cc2)CC1 ?
DENV2 CPE: inactive; S100A4 MyoIIA: inactive; SIRT5 inh: inactive; PGC1a acetyl inh: inactive

Results for C[C@H]1CN([C@@H](C)CO)C(=O)c2cccc(NC(=O)CCCCCC(=O)Nc3ccccc3N)c2O[C@H]1CN(C)S(=O)(=O)c1cccs1 ?
DENV2 CPE: 55; S100A4 MyoIIA: inactive; SIRT5 inh: inactive; PGC1a acetyl inh: inactive

What do the screens show for `C[C@@H]1CN([C@@H](C)CO)C(=O)c2cc(NS(=O)(=O)c3ccccc3)ccc2O[C@@H]1CN(C)Cc1ccc(Oc2ccccc2)cc1`?
DENV2 CPE: inactive; S100A4 MyoIIA: inactive; C2C12 statin: inactive; SIRT5 inh: 20; PGC1a acetyl inh: inactive

How did O=C(CCN1CCCCC1)NCC[C@@H]1CC[C@H](NC(=O)C2CCC2)[C@@H](CO)O1 do in these assays?
DENV2 CPE: 46; S100A4 MyoIIA: inactive; C2C12 statin: inactive; SIRT5 inh: inactive; PGC1a acetyl inh: inactive

Results for COc1ccc(OC)c(S(=O)(=O)N/N=C\c2c[nH]c3ccccc23)c1 ?
DENV2 CPE: 37; S100A4 MyoIIA: inactive; C2C12 statin: inactive; SIRT5 inh: inactive

How did N#C[C@H]1[C@@H](c2ccccc2C2=CCCC2)[C@H](CO)N1C(=O)Cc1ccncc1 do in these assays?
DENV2 CPE: inactive; S100A4 MyoIIA: inactive; SIRT5 inh: inactive; PGC1a acetyl inh: inactive

What do the screens show for `C[C@H]1CN([C@@H](C)CO)C(=O)c2cc(C3=CCCC3)cnc2O[C@@H]1CN(C)S(=O)(=O)c1cn(C)cn1`?
DENV2 CPE: inactive; S100A4 MyoIIA: inactive; C2C12 statin: inactive; SIRT5 inh: inactive; PGC1a acetyl inh: inactive

How did Clc1ccc(OCCn2ccnc2)c(Cl)c1 do in these assays?
C2C12 statin: inactive; PGC1a acetyl inh: inactive

How did C[C@H](CO)N1C[C@H](C)[C@@H](CN(C)Cc2ccc(Oc3ccccc3)cc2)Oc2ccc(NC(=O)CCC(F)(F)F)cc2CC1=O do in these assays?
DENV2 CPE: inactive; C2C12 statin: 93.2; PGC1a acetyl inh: inactive

How did CCC(c1nnnn1-c1c(C)cccc1C)N1CCN(C/C=C/c2ccccc2)CC1 (centres undefined) do in these assays?
DENV2 CPE: 106.3; S100A4 MyoIIA: inactive; C2C12 statin: inactive; SIRT5 inh: inactive; PGC1a acetyl inh: inactive
